Reference: ChEMBL document CHEMBL3853327 (J Med Chem, 2016)
pEC50, pIC50: −log10 of the molar value.

Molecular target: not listed separately
Experiment: Inhibition of recombinant wild type HIV1 reverse transcriptase using DIG-dUTP/biotin-dUTP/dTTP assessed as suppression of biotin-dUTP incorporation after 1 hr by ELISA
Design: species or system Human immunodeficiency virus 1
Details: not given
How it was run: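 Recombinant WT HIV-1 RT in a Roche colorimetric kit: template plus DIG-dUTP, biotin-dUTP and dTTP, ±inhibitor, 1 h at 37 °C. Product captured on streptavidin plate 1 h at 37 °C, anti-DIG-POD 1 h at 37 °C, ABTS developed at 25 °C, read at OD405. IC50 is the concentration inhibiting biotin-dUTP incorporation by 50%.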
For `Cc1cc(C)c(Oc2nc(NC3CCN(Cc4cccc(F)c4)CC3)nc3ccsc23)c(C)c1`, the pIC50 was 6.10.

Test system: Human immunodeficiency virus 1
Experiment: Fold resistance, ratio of IC50 for recombinant HIV1 reverse transcriptase K103N/Y181C double mutant to IC50 for wild type HIV1 reverse transcriptase
Details: not given
How it was run: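 Ratio of mutant to WT IC50. Recombinant WT and K103N/Y181C RT were assayed with a kit: template plus DIG-dUTP, biotin-dUTP and dTTP, with or without inhibitor, 1 h at 37 °C. Product was captured on streptavidin, detected with anti-DIG-POD and ABTS, and read at 405 nm. IC50 is the concentration inhibiting biotin-dUTP incorporation by 50%.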
For `Cc1cc(C)c(Oc2nc(NC3CCN(Cc4cccc(F)c4)CC3)nc3ccsc23)c(C)c1`, the Ratio IC50 was 51.2.

Test system: Human immunodeficiency virus 1
Experiment: Antiviral activity against HIV1 3B harboring reverse transcriptase F227L/V106A double mutant infected in human MT4 cells assessed as protection against virus induced cytotoxicity after 5 days by MTT assay
Type: functional, cell-based
Details: Human immunodeficiency virus 1, 3B, MT4, 120 h
How it was run: (§1)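 MTT cytopathicity assay in MT-4 cells (6 × 10^5 cells/mL). Compounds serially diluted 5-fold in triplicate wells, run in parallel on infected and mock-infected cells. Virus added at 100−300 CCID50 per well. Viability read spectrophotometrically at 540 and 690 nm after 5 days, using the median OD of three wells. EC50 is the concentration giving 50% protection from viral cytopathogenicity.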
For `Cc1cc(C)c(Oc2nc(NC3CCN(Cc4cccc(F)c4)CC3)nc3ccsc23)c(C)c1`, the pEC50 was 5.51.

Test system: not listed separately
Experiment: Selectivity index, ratio of CC50 for human mock-infected MT4 cells to EC50 for HIV1 3B harboring reverse transcriptase F227L/V106A double mutant infected in human MT4 cells
Type: toxicity, cell-based
Details: MT4 cells (mock-infected for CC50, HIV-1 infected for EC50)
How it was run: (§2)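 Selectivity index is CC50/EC50. CC50 is the concentration that reduces OD540 of mock-infected MT-4 cells by 50% in the 5-day MTT assay. EC50 is the 50% protection from virus-induced cytopathicity, measured in parallel on infected wells.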
`Cc1cc(C)c(Oc2nc(NC3CCN(Cc4cccc(F)c4)CC3)nc3ccsc23)c(C)c1` gave a selectivity ratio of 8. In the case of `Cc1cn([C@H]2C[C@H](N=[N+]=[N-])[C@@H](CO)O2)c(=O)[nH]c1=O` [ZIDOVUDINE], the selectivity ratio was > 1560.

Test system: not listed separately
Experiment: Selectivity index, ratio of CC50 for human mock-infected MT4 cells to EC50 for HIV1 3B harboring reverse transcriptase K103N mutant infected in human MT4 cells
Type: toxicity, cell-based
Details: MT4 cells (mock-infected for CC50, HIV-1 infected for EC50)
How it was run: as §2
`Cc1cc(C)c(Oc2nc(NC3CCN(Cc4cccc(F)c4)CC3)nc3ccsc23)c(C)c1` gave a selectivity ratio of 165. In the case of `Cc1cn([C@H]2C[C@H](N=[N+]=[N-])[C@@H](CO)O2)c(=O)[nH]c1=O` [ZIDOVUDINE], the selectivity ratio was > 1430.

Test system: Human immunodeficiency virus 1
Experiment: Antiviral activity against HIV1 3B harboring reverse transcriptase Y188L mutant infected in human MT4 cells assessed as protection against virus induced cytotoxicity after 5 days by MTT assay
Type: functional, cell-based
Details: Human immunodeficiency virus 1, 3B, MT4, 120 h
How it was run: as §1
With `Cc1cc(C)c(Oc2nc(NC3CCN(Cc4cccc(F)c4)CC3)nc3ccsc23)c(C)c1` the pEC50 was 6.22. Compound `Cc1cn([C@H]2C[C@H](N=[N+]=[N-])[C@@H](CO)O2)c(=O)[nH]c1=O` [ZIDOVUDINE] has a pEC50 of 8.20.

Test system: Human immunodeficiency virus 1
Experiment: Antiviral activity against HIV1 RES056 harboring reverse transcriptase K103N/Y181C double mutant infected in human MT4 cells assessed as protection against virus induced cytotoxicity after 5 days by MTT assay
Type: functional, cell-based
Details: Human immunodeficiency virus 1, RES056, MT4, 120 h
How it was run: as §1, with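 “wells.” for “wells. EC50 is the concentration giving 50% protection from viral cytopathogenicity.”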
With `Cc1cn([C@H]2C[C@H](N=[N+]=[N-])[C@@H](CO)O2)c(=O)[nH]c1=O` [ZIDOVUDINE] the pEC50 was 8.00.

Test system: Human immunodeficiency virus 1
Experiment: Antiviral activity against HIV1 3B harboring reverse transcriptase Y181C mutant infected in human MT4 cells assessed as protection against virus induced cytotoxicity after 5 days by MTT assay
Type: functional, cell-based
Details: Human immunodeficiency virus 1, 3B, MT4, 120 h
How it was run: as §1, with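 “wells.” for “wells. EC50 is the concentration giving 50% protection from viral cytopathogenicity.”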
`Cc1cc(C)c(Oc2nc(NC3CCN(Cc4cccc(F)c4)CC3)nc3ccsc23)c(C)c1` showed a pEC50 of 6.60. With `Cc1cn([C@H]2C[C@H](N=[N+]=[N-])[C@@H](CO)O2)c(=O)[nH]c1=O` [ZIDOVUDINE] the pEC50 was 8.17.

Test system: not listed separately
Experiment: Antiviral activity against HIV2 ROD harboring reverse transcriptase infected in human MT4 cells assessed as protection against virus induced cytotoxicity after 5 days by MTT assay
Type: functional, cell-based, Human immunodeficiency virus type 2 (ISOLATE ROD)
Details: Human immunodeficiency virus 2, MT4, 120 h
How it was run: as §1
With `Cc1cc(C)c(Oc2nc(NC3CCN(Cc4cccc(F)c4)CC3)nc3ccsc23)c(C)c1` the pEC50 was < 4.61. In the case of `Cc1cn([C@H]2C[C@H](N=[N+]=[N-])[C@@H](CO)O2)c(=O)[nH]c1=O` [ZIDOVUDINE], the pEC50 was 8.18.

Test system: not listed separately
Experiment: Cytotoxicity against human mock-infected MT4 cells assessed as reduction in cell viability after 5 days by MTT assay
Type: toxicity, cell-based
Details: not given
How it was run: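 Mock-infected MT-4 cells (6 × 10^5 cells/mL at seeding) with serial 5-fold compound dilutions in triplicate wells. Viability read by MTT after 5 days, absorbance at 540 and 690 nm, median OD of three wells. CC50 is the concentration reducing OD540 of mock-infected cells by 50%.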
`Cc1cc(C)c(Oc2nc(NC3CCN(Cc4cccc(F)c4)CC3)nc3ccsc23)c(C)c1` gave a CC50 at 120 h of 24600 nM. With `Cc1cn([C@H]2C[C@H](N=[N+]=[N-])[C@@H](CO)O2)c(=O)[nH]c1=O` [ZIDOVUDINE] the CC50 at 120 h was > 93600 nM.

Molecular target: Human immunodeficiency virus type 1 reverse transcriptase (Human immunodeficiency virus 1, UniProt Q72547, K103N/Y181C)
Experiment: Inhibition of recombinant HIV1 reverse transcriptase K103N/Y181C double mutant using DIG-dUTP/biotin-dUTP/dTTP assessed as suppression of biotin-dUTP incorporation after 1 hr by ELISA
Details: not given
For `Cc1cc(C)c(Oc2nc(NC3CCN(Cc4cccc(F)c4)CC3)nc3ccsc23)c(C)c1`, the pIC50 was 4.39.

Test system: Human immunodeficiency virus 1
Experiment: Antiviral activity against HIV1 3B harboring reverse transcriptase L100I mutant infected in human MT4 cells assessed as protection against virus induced cytotoxicity after 5 days by MTT assay
Type: functional, cell-based
Details: Human immunodeficiency virus 1, 3B, MT4, 120 h
How it was run: as §1
For `Cc1cc(C)c(Oc2nc(NC3CCN(Cc4cccc(F)c4)CC3)nc3ccsc23)c(C)c1`, the pEC50 was 5.82. In the case of `Cc1cn([C@H]2C[C@H](N=[N+]=[N-])[C@@H](CO)O2)c(=O)[nH]c1=O` [ZIDOVUDINE], the pEC50 was 8.42.

Test system: not listed separately
Experiment: Selectivity index, ratio of CC50 for human mock-infected MT4 cells to EC50 for HIV1 RES056 harboring reverse transcriptase K103N/Y181C double mutant infected in human MT4 cells
Type: toxicity, cell-based
Details: MT4 cells (mock-infected for CC50, HIV-1 infected for EC50)
How it was run: as §2
Work on `Cc1cc(C)c(Oc2nc(NC3CCN(Cc4cccc(F)c4)CC3)nc3ccsc23)c(C)c1` yielded a selectivity ratio of 3. In the case of `Cc1cn([C@H]2C[C@H](N=[N+]=[N-])[C@@H](CO)O2)c(=O)[nH]c1=O` [ZIDOVUDINE], the selectivity ratio was > 9150.

Test system: not listed separately
Experiment: Selectivity index, ratio of CC50 for human mock-infected MT4 cells to EC50 for HIV1 3B harboring reverse transcriptase Y181C mutant infected in human MT4 cells
Type: toxicity, cell-based
Details: MT4 cells (mock-infected for CC50, HIV-1 infected for EC50)
How it was run: as §2
`Cc1cc(C)c(Oc2nc(NC3CCN(Cc4cccc(F)c4)CC3)nc3ccsc23)c(C)c1` gave a selectivity ratio of 98. In the case of `Cc1cn([C@H]2C[C@H](N=[N+]=[N-])[C@@H](CO)O2)c(=O)[nH]c1=O` [ZIDOVUDINE], the selectivity ratio was > 1120.

Test system: Human immunodeficiency virus 1
Experiment: Antiviral activity against wild type HIV1 3B harboring reverse transcriptase infected in human MT4 cells assessed as protection against virus induced cytotoxicity after 5 days by MTT assay
Type: functional, cell-based
Details: Human immunodeficiency virus 1, 3B, MT4, 120 h
How it was run: as §1, with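 “wells.” for “wells. EC50 is the concentration giving 50% protection from viral cytopathogenicity.”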
With `Cc1cc(C)c(Oc2nc(NC3CCN(Cc4cccc(F)c4)CC3)nc3ccsc23)c(C)c1` the pEC50 was 7.41. In the case of `Cc1cn([C@H]2C[C@H](N=[N+]=[N-])[C@@H](CO)O2)c(=O)[nH]c1=O` [ZIDOVUDINE], the pEC50 was 8.24.

Test system: not listed separately
Experiment: Selectivity index, ratio of CC50 for human mock-infected MT4 cells to EC50 for HIV1 3B harboring reverse transcriptase L100I mutant infected in human MT4 cells
Type: toxicity, cell-based
Details: MT4 cells (mock-infected for CC50, HIV-1 infected for EC50)
How it was run: as §2
In the case of `Cc1cc(C)c(Oc2nc(NC3CCN(Cc4cccc(F)c4)CC3)nc3ccsc23)c(C)c1`, the selectivity ratio was 16. In the case of `Cc1cn([C@H]2C[C@H](N=[N+]=[N-])[C@@H](CO)O2)c(=O)[nH]c1=O` [ZIDOVUDINE], the selectivity ratio was > 1990.

Test system: not listed separately
Experiment: Selectivity index, ratio of CC50 for human mock-infected MT4 cells to EC50 for HIV1 3B harboring reverse transcriptase E138K mutant infected in human MT4 cells
Type: toxicity, cell-based
Details: MT4 cells (mock-infected for CC50, HIV-1 infected for EC50)
How it was run: as §2
In the case of `Cc1cc(C)c(Oc2nc(NC3CCN(Cc4cccc(F)c4)CC3)nc3ccsc23)c(C)c1`, the selectivity ratio was 143. For `Cc1cn([C@H]2C[C@H](N=[N+]=[N-])[C@@H](CO)O2)c(=O)[nH]c1=O` [ZIDOVUDINE], the selectivity ratio was > 1030.

Test system: not listed separately
Experiment: Selectivity index, ratio of CC50 for human mock-infected MT4 cells to EC50 for HIV1 3B harboring reverse transcriptase Y188L mutant infected in human MT4 cells
Type: toxicity, cell-based
Details: MT4 cells (mock-infected for CC50, HIV-1 infected for EC50)
How it was run: as §2
For `Cc1cc(C)c(Oc2nc(NC3CCN(Cc4cccc(F)c4)CC3)nc3ccsc23)c(C)c1`, the selectivity ratio was 41. With `Cc1cn([C@H]2C[C@H](N=[N+]=[N-])[C@@H](CO)O2)c(=O)[nH]c1=O` [ZIDOVUDINE] the selectivity ratio was > 1180.

Test system: Human immunodeficiency virus 1
Experiment: Antiviral activity against HIV1 3B harboring reverse transcriptase K103N mutant infected in human MT4 cells assessed as protection against virus induced cytotoxicity after 5 days by MTT assay
Type: functional, cell-based
Details: Human immunodeficiency virus 1, 3B, MT4, 120 h
How it was run: as §1
In the case of `Cc1cc(C)c(Oc2nc(NC3CCN(Cc4cccc(F)c4)CC3)nc3ccsc23)c(C)c1`, the pEC50 was 6.83. Work on `Cc1cn([C@H]2C[C@H](N=[N+]=[N-])[C@@H](CO)O2)c(=O)[nH]c1=O` [ZIDOVUDINE] yielded a pEC50 of 8.28.

Test system: not listed separately
Experiment: Selectivity index, ratio of CC50 for human mock-infected MT4 cells to EC50 for wild type HIV1 3B harboring reverse transcriptase infected in human MT4 cells
Type: toxicity, cell-based
Details: MT4 cells (mock-infected for CC50, HIV-1 infected for EC50)
How it was run: as §2
`Cc1cc(C)c(Oc2nc(NC3CCN(Cc4cccc(F)c4)CC3)nc3ccsc23)c(C)c1` gave a selectivity ratio of 628. For `Cc1cn([C@H]2C[C@H](N=[N+]=[N-])[C@@H](CO)O2)c(=O)[nH]c1=O` [ZIDOVUDINE], the selectivity ratio was > 13100.

Test system: Human immunodeficiency virus 1
Experiment: Antiviral activity against HIV1 3B harboring reverse transcriptase E138K mutant infected in human MT4 cells assessed as protection against virus induced cytotoxicity after 5 days by MTT assay
Type: functional, cell-based
Details: Human immunodeficiency virus 1, 3B, MT4, 120 h
How it was run: as §1
For `Cc1cc(C)c(Oc2nc(NC3CCN(Cc4cccc(F)c4)CC3)nc3ccsc23)c(C)c1`, the pEC50 was 6.76. `Cc1cn([C@H]2C[C@H](N=[N+]=[N-])[C@@H](CO)O2)c(=O)[nH]c1=O` [ZIDOVUDINE] showed a pEC50 of 8.14.
